Experimental data gathered from unrelated publications.
Protocols differ between the studies behind these lines.
MAOA: Amine oxidase [flavin-containing] A (MAOA, Homo sapiens, UniProt P21397)
LDHA: L-lactate dehydrogenase A chain (LDHA, Homo sapiens, UniProt P00338)
PRMT3: Protein arginine N-methyltransferase 3 (PRMT3, Homo sapiens, UniProt O60678)

Compound | target | test | setting | inhibition [%]
N#Cc1cc(Cn2c(N3CCCC3)nc3ccccc32)ccc1F | Translocator protein (Tspo, Rattus norvegicus, UniProt P16257) | cell-free assay | 10 µM | 76.7
CC1=C(C(=O)Nc2ccc([N+](=O)[O-])cc2Cl)Cc2ccccc21 | MAOA | enzyme activity, inhibitor | 1 µM, 20 min | -3
COC(=O)CN=c1scc(-c2ccccc2)n1-c1ccccc1[N+](=O)[O-] | LDHA | enzyme activity, inhibitor, fluorescence | 100 µM, pH 7.2 | 53
N=C(NCCCSC[C@H]1O[C@@H](n2cnc3c(NCCCc4ccccc4)ncnc32)[C@H](O)[C@@H]1O)Nc1ccccc1 | PRMT3 | enzyme activity, inhibitor, fluorescence | 10 µM | 4.92
Oc1cccc(Nc2nc(-c3ccc(F)cc3F)cs2)c1 | Histamine H2 receptor (HRH2, Homo sapiens, UniProt P25021) | cell-free assay | 10 µM | -33.9
COc1cc([N+](=O)[O-])ccc1NC(=O)c1ccccc1O | MAOA | enzyme activity, inhibitor | 1 µM, 20 min | 9
CCCCNC(=N)NCCCSC[C@H]1O[C@@H](n2cnc3c(NCCCc4ccccc4)ncnc32)[C@H](O)[C@@H]1O | PRMT3 | enzyme activity, inhibitor, fluorescence | 10 µM | 11.1
Nc1ncnc2c1ncn2[C@@H]1O[C@H](CSCCNC(=O)NCc2ccccc2)[C@@H](O)[C@H]1O | Protein arginine N-methyltransferase 5 (PRMT5, Homo sapiens, UniProt O14744) | enzyme activity, inhibitor, radiometric | 10 µM | > 95
COc1cc(NC(C)=O)c(Cl)cc1C(=O)Nc1nccs1 | Alpha-1A adrenergic receptor (ADRA1A, Homo sapiens, UniProt P35348) | cell-free assay | 10 µM | 13.9
O=C1N=C(N2CCCCN2)S/C1=C\c1ccc(F)cc1O | Kappa-type opioid receptor (Oprk1, Rattus norvegicus, UniProt P34975) | ligand displacement, radioligand | 10 µM | 11
CCN(c1cc(C#CCN2CCOCC2)cc(C(=O)NCc2c(C)cc(C)[nH]c2=O)c1C)[C@H]1CC[C@H](N(C)CCOC)CC1 | PRMT3 | enzyme activity, inhibitor | 1 µM | 10
N=C(NCCCN)NCCCSC[C@H]1O[C@@H](n2cnc3c(NCCCc4ccccc4)ncnc32)[C@H](O)[C@@H]1O | PRMT3 | enzyme activity, inhibitor, fluorescence | 10 µM | 1.09
O=C(Nc1ccc([N+](=O)[O-])cc1Cl)c1ccc2ccccc2c1 | MAOA | enzyme activity, inhibitor | 1 µM, 20 min | 11
Cc1ccc2c(ccn2CCC2CCN(C(=O)OC(C(F)(F)F)C(F)(F)F)CC2)c1 | Fatty-acid amide hydrolase 1 (Faah, Rattus norvegicus, UniProt P97612) | enzyme activity, inhibitor | 10 µM | 36
O=C(Nc1ccc([N+](=O)[O-])cc1)c1ccc([N+](=O)[O-])cc1Cl | MAOA | enzyme activity, inhibitor | 1 µM, 20 min | 13
COC(=O)CN=c1scc(-c2ccccc2)n1-c1ccccc1OC | LDHA | enzyme activity, inhibitor, fluorescence | 100 µM, pH 7.2 | 48
O=C(Nc1ccccn1)c1ccc(Cl)cc1 | MAOA | enzyme activity, inhibitor | 1 µM, 20 min | 13
Cc1ccc(Nc2nccc(N(C)c3ccc4c(C)n(C)nc4c3)n2)cc1S(N)(=O)=O | Ribosomal protein S6 kinase alpha-1 (Rps6ka1, Rattus norvegicus, UniProt Q63531) | enzyme activity, inhibitor | 0.3 µM | 27
